In ChEMBL document CHEMBL1641445, “Synthesis, antiprotozoal, antimicrobial, β-hematin inhibition, cytotoxicity and methemoglobin (MetHb) formation activities of bis(8-aminoquinolines)” (Bioorg Med Chem, 2011):
In brackets after ≈: the same amount, converted by molar mass. Activity calls are given as the source filed them. The calls are words filed in the database; no cut-off is given here.

Legend:
[1] = test system: Leishmania donovani; experiment: Antileishmanial activity against promastigotes of Leishmania donovani by alamar blue assay; assay type: functional, organism-based
[2] = Hematotoxicity against RBC assessed as formation of methemoglobin at 20 ug/ml relative to control; assay type: cell-based; conditions: erythrocyte
Procedure, shortened: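 Metabolism-linked methemoglobin toxicity in vitro. Percent MetHb formation was determined at 20 µg/mL of compound relative to vehicle control.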

[3] = Inhibition of beta-hematin formation; assay type: functional
[4] = test system: Vero; experiment: Cytotoxicity against african green monkey Vero cells up to 10 ug/ml by neutral red assay; assay type: cell-based; conditions: chlorocebus sabaeus
Procedure, shortened: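 Vero (monkey kidney) cells were exposed up to a highest concentration of 10 µg/mL. Viability was read by neutral red uptake.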

[5] = test system: Plasmodium falciparum; experiment: Antimalarial activity against chloroquine-resistant Plasmodium falciparum W2 by LDH assay; assay type: functional, organism-based
Procedure, shortened: (§1)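 Antiplasmodial activity was measured in vitro against P. falciparum blood-stage cultures. Read-out was parasite lactate dehydrogenase (LDH) activity, with IC50 values expressed in µg/mL. The same protocol was used for the D6 and W2 strains.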

[6] = test system: Plasmodium falciparum; experiment: Antimalarial activity against chloroquine-sensitive Plasmodium falciparum D6 by LDH assay; assay type: functional, organism-based; procedure, shortened: as §1
[7] = test system: Mycobacterium intracellulare; experiment: Antibacterial activity against Mycobacterium intracellular ATCC 23068 at 20 ug/ml by CLSI method; assay type: functional, organism-based
[8] = test system: Staphylococcus aureus; experiment: Antibacterial activity against methicillin-resistant Staphylococcus aureus ATCC 43300 by CLSI method; assay type: functional, organism-based
Procedure, shortened: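 Broth dilution method (NCCLS M7-A5). […] MIC is the lowest concentration allowing no detectable growth. MBC is the lowest concentration killing the organism. Highest test concentration was 20 µg/mL.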

[9] = test system: Candida albicans; experiment: Antifungal activity against Candida albicans ATCC 90028 at 20 ug/ml; assay type: functional, organism-based
[10] = test system: Cryptococcus neoformans; experiment: Antifungal activity against Cryptococcus neoformans ATCC 90113; assay type: functional, organism-based
[11] = test system: Plasmodium berghei; experiment: Antimalarial activity against Plasmodium berghei infected in mouse assessed as complete elimination of malaria parasites from animals at 100 mg/kg, po qd for 4 days measured up to 60 days; assay type: functional, organism-based; set-up: dose 100 mg/kg
Procedure, shortened: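 Rodent P. berghei (sensitive strain) blood-schizontocidal model, 6 mice per group. Compounds were given orally once daily for 4 days at 10, 25, 50 or 100 mg/kg/day. Cure meant complete parasite elimination with survival to day D+60.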

[12] = test system: Aspergillus fumigatus; experiment: Antifungal activity against Aspergillus fumigatus ATCC 90906 at 20 ug/ml; assay type: functional, organism-based
[13] = test system: Nakaseomyces glabratus; experiment: Antifungal activity against Candida glabrata at 20 ug/ml; assay type: functional, organism-based
[14] = test system: Pichia kudriavzevii; experiment: Antifungal activity against Candida krusei at 20 ug/ml; assay type: functional, organism-based
[15] = test system: Mycobacterium intracellulare; experiment: Antibacterial activity against Mycobacterium intracellular ATCC 23068 by CLSI method; assay type: functional, organism-based
[16] = Leishmania donovani, read-out: IC50
[17] = Plasmodium falciparum, W2, read-out: IC50
[18] = Plasmodium falciparum, D6, read-out: IC50

| SMILES | IC90 [1] | IC50 [1, 16] [µg/mL] | Methemoglobin formation [2] [%] | IC50 [3] [µM] | Activity [4] | IC50 [5, 17] [µg/mL] | IC50 [6, 18] [µg/mL] | IC90 ([1]; Leishmania donovani) [µg/mL] | further results |
| --- | --- | --- | --- | --- | --- | --- | --- | --- | --- |
| COc1cc(NC(C)CCCNC(=O)c2cncc(C(=O)NCCCC(C)Nc3cc(OC)cc4ccc(C(C)(C)C)nc34)c2)c2nc(C(C)(C)C)ccc2c1.Cl (centres undefined) | inactive | 19 | 0.55 | 120 | Non-toxic |  |  |  |  |
| COc1cc(NC(C)CCCNC(=O)c2ccncc2C(=O)NCCCC(C)Nc2cc(OC)cc3cccnc23)c2ncccc2c1.Cl (centres undefined) | inactive |  | 3.55 | 108 | Non-toxic | 1.7 | 3 |  | IC50 [1]: Not Active |
| COc1cc(NC(C)CCCN)c2nc(C(C)(C)C)ccc2c1 (centres undefined) |  |  |  | 2.9 |  |  |  |  |  |
| COc1cc(NC(C)CCCNC(=O)NC(=O)NCCCC(C)Nc2cc(OC)cc3ccc(C(C)(C)C)nc23)c2nc(C(C)(C)C)ccc2c1.Cl.Cl (centres undefined) |  | 25 | 8.8 | > 1000 | Non-toxic |  |  | > 40 | IC50 [5]: Not Active; IC50 [6]: Not Active |
| N=C(N)c1ccc(OCCCCCOc2ccc(C(=N)N)cc2)cc1 [PENTAMIDINE] |  |  |  |  |  |  |  | 3.8 (≈ 11.2 µM) |  |
| COc1cc(NC(C)CCCNC(=S)NCCCC(C)Nc2cc(OC)cc3ccc(C(C)(C)C)nc23)c2nc(C(C)(C)C)ccc2c1.Cl.Cl (centres undefined) |  | 9 | 0.75 | > 1000 | Non-toxic | 2.3 | 3 | 31 |  |
| COc1cc(NC(C)CCCNC(=O)NC(CCCN)C(=O)NCCCC(C)Nc2cc(OC)cc3cccnc23)c2ncccc2c1.Cl (single isomer, unassigned; 40) |  | 18 | 6.1 | 154 | Non-toxic | 2.8 | 4.2 | 39 | IC50 [7]: Not Active; IC50 [8]: 10 µg/mL; MIC [8]: 20 µg/mL; IC50 [9]: Not Active; IC50 [10]: 7 µg/mL |
| COc1cc(NC(C)CCCNC(=O)NC(=O)NCCCC(C)Nc2cc(OC)cc3cccnc23)c2ncccc2c1.Cl.Cl (centres undefined) | inactive |  | 2.25 | 155 | Non-toxic | 3.4 | 4.76 |  | IC50 [1]: Not Active; Activity [11]: inactive |
| COc1cc(NC(C)CCCNC(=O)C(=O)NCCCC(C)Nc2cc(OC)cc3cccnc23)c2ncccc2c1.Cl.Cl (centres undefined) |  | 15 | 6.45 | > 1000 | Non-toxic |  |  | > 40 | IC50 [5]: Not Active; IC50 [6]: Not Active |
| COc1cc(NC(C)CCCNC(=O)NC(CCCNC(=N)N)C(=O)NCCCC(C)Nc2cc(OC)cc3cccnc23)c2ncccc2c1 (single isomer, unassigned; 39) |  |  |  |  |  |  |  |  | Activity [12]: inactive; MBC [7]: inactive; MIC [7]: inactive; MFC [9]: inactive; MIC [9]: inactive; Activity [13]: inactive; Activity [14]: inactive |
| COc1cc(NC(C)CCCNC(=O)NCCCC(C)Nc2cc(OC)cc3ccc(C(C)(C)C)nc23)c2nc(C(C)(C)C)ccc2c1.Cl.Cl (centres undefined) | inactive |  | 1 | > 1000 | Non-toxic |  | 3 |  | IC50 [1]: Not Active; Activity [11]: inactive |
| COc1cc(NC(C)CCCNC(=O)NC(CCCN)C(=O)NCCCC(C)Nc2cc(OC)cc3cccnc23)c2ncccc2c1.Cl (single isomer, unassigned; 37) |  | 14 | 7.9 | 88 | Non-toxic | 2 | 2.8 | 40 | IC50 [9]: Not Active; IC50 [10]: 15 µg/mL; MFC [10]: 20 µg/mL; MIC [10]: 20 µg/mL |
| COc1cc(NC(C)CCCNC(=O)NC(CCCNC(=N)N)C(=O)NCCCC(C)Nc2cc(OC)cc3cccnc23)c2ncccc2c1.Cl (single isomer, unassigned; 39) |  | 19 | 5.5 | 88 | Non-toxic | 1.5 | 2.4 | 36 | IC50 [7]: Not Active; IC50 [8]: 15 µg/mL; MBC [8]: 20 µg/mL; IC50 [9]: Not Active; IC50 [10]: 15 µg/mL; MFC [10]: 20 µg/mL; MIC [10]: 20 µg/mL |
| C[C@@H]1[C@H](O)[C@@H](C)/C=C/C=C/C=C/C=C/C=C/C=C/C=C/[C@H](O[C@@H]2O[C@H](C)[C@@H](O)[C@H](N)[C@@H]2O)C[C@@H]2O[C@](O)(C[C@@H](O)C[C@@H](O)[C@H](O)CC[C@@H](O)C[C@@H](O)CC(=O)O[C@H]1C)C[C@H](O)[C@H]2C(=O)O [AMPHOTERICIN B] |  |  |  |  |  |  |  | 0.35 (≈ 0.379 µM) |  |
| COc1cc(NC(C)CCCNC(=O)c2ccncc2C(=O)NCCCC(C)Nc2cc(OC)cc3ccc(C(C)(C)C)nc23)c2nc(C(C)(C)C)ccc2c1.Cl (centres undefined) |  | 16 | 1.2 | 70 | Non-toxic | 0.87 | 1.5 | 31 | IC50 [7]: Not Active; MBC [7]: inactive; MIC [7]: inactive; IC50 [8]: 15 µg/mL; MBC [8]: 20 µg/mL; MIC [8]: 20 µg/mL |
| COc1cc(NC(C)CCCNC(=O)NCCCC(C)Nc2cc(OC)cc3cccnc23)c2ncccc2c1.Cl.Cl (centres undefined) | inactive |  | 9.8 | > 1000 | Non-toxic | 4.76 | 4.76 |  | IC50 [1]: Not Active; Activity [11]: inactive |
| COc1cc(NC(C)CCCNSC(=O)NCCCC(C)Nc2cc(OC)cc3cccnc23)c2ncccc2c1.Cl.Cl (centres undefined) |  | 20 | 10.9 | 153 | Non-toxic | 4.76 |  | 38 | IC50 [6]: Not Active |
| COc1cc(NC(C)CCCNC(=O)c2cncc(C(=O)NCCCC(C)Nc3cc(OC)cc4cccnc34)c2)c2ncccc2c1.Cl (centres undefined) | inactive | 18 | 5.5 | 110 | Non-toxic | 3 | 3.3 |  |  |
| COc1cc(NC(C)CCCNC(=O)NC(CCCCN)C(=O)NCCCC(C)Nc2cc(OC)cc3cccnc23)c2ncccc2c1.Cl (single isomer, unassigned) |  | 18 | 3.75 | 80 | Non-toxic | 2.7 | 2.7 | > 40 |  |
| C[C@@H]1CC[C@H]2[C@@H](C)C(=O)O[C@@H]3O[C@@]4(C)CC[C@@H]1[C@]32OO4 [ARTEMISININ] |  |  |  |  |  |  | 0.015 (≈ 0.0531 µM) |  |  |
| COc1cc(NC(C)CCCNC(=O)c2cccc(C(=O)NCCCC(C)Nc3cc(OC)cc4ccc(C(C)(C)C)nc34)n2)c2nc(C(C)(C)C)ccc2c1.Cl (centres undefined) | inactive |  | 0.25 | > 1000 | Non-toxic | 4.5 |  |  | IC50 [1]: Not Active; IC50 [6]: Not Active |
| COc1cc(NC(C)CCCNC(=O)NC(CCCNC(=N)N)C(=O)NCCCC(C)Nc2cc(OC)cc3cccnc23)c2ncccc2c1.Cl (single isomer, unassigned; 36) |  |  | 3.1 | 90 | Non-toxic |  |  | 7.2 | IC50 [8]: 15 µg/mL; MIC [8]: 20 µg/mL; IC50 [9]: Not Active; IC50 [15]: 15 µg/mL; MBC [15]: 20 µg/mL; MIC [15]: 20 µg/mL; IC50 [10]: 6.5 µg/mL; MFC [10]: 10 µg/mL; MIC [10]: 10 µg/mL |
| COc1cc(NC(C)CCCNC(=O)c2cccc(C(=O)NCCCC(C)Nc3cc(OC)cc4cccnc34)n2)c2ncccc2c1.Cl (centres undefined) | inactive | 6.5 | 5.7 | 123 | Non-toxic | 2.3 |  |  |  |
| COc1cc(NC(C)CCCNC(=O)N[C@@H](CCCCN)C(=O)NCCCC(C)Nc2cc(OC)cc3ccc(C(C)(C)C)nc23)c2nc(C(C)(C)C)ccc2c1.Cl (some centres undefined) |  | 19 | 1.1 | > 1000 | Non-toxic |  |  | 38 | IC50 [7]: Not Active; MBC [7]: inactive; MIC [7]: inactive; IC50 [5]: Not Active; IC50 [8]: 8 µg/mL; MBC [8]: 20 µg/mL; MIC [8]: 20 µg/mL; IC50 [6]: Not Active |
| COc1cc(NC(C)CCCNCC(=O)NCCCC(C)Nc2cc(OC)cc3cccnc23)c2ncccc2c1.Cl.Cl (centres undefined) | inactive | 20 | 20.3 | > 1000 | Non-toxic |  |  |  | IC50 [5]: Not Active; IC50 [6]: Not Active |
